# Results as given in ChEMBL document CHEMBL4257575, “Discovery of Novel Flavonoid Dimers To Reverse Multidrug Resistance Protein 1 (MRP1, ABCC1) Mediated Drug Resistance in Cancers Using a High Throughput Platform with "Click Chemistry"” (J Med Chem, 2018).
# The source made the active and inactive calls. The calls are words filed in the database; no cut-off is given here.
# Columns and labels:
# [1] = organism: Homo sapiens; test: Effect on doxorubicin influx in human 2008/P cells at 2 uM incubated up to 60 mins by flow cytometric analysis; format: functional, cell-based
# [2] = organism: Homo sapiens; test: Inhibition of P-gp in human LCC6MDR cells assessed as potentiation of paclitaxel-induced cytotoxicity by measuring fold reduction in paclitaxel IC50 at 1 uM after 5 days by MTS assay relative to paclitaxel alone; format: cell-based
# [3] = organism: Homo sapiens; test: Effect on doxorubicin influx in human 2008/MRP1 cells at 2 uM incubated up to 60 mins by flow cytometric analysis; format: functional, cell-based
# [4] = organism: Homo sapiens; test: Effect on MRP1 expression in human 2008/MRP1 cells up to 5 uM after 3 days by FITC staining based flow cytometry; format: functional, cell-based
# [5] = system: MRP1; test: in vitro; conditions: mouse, L929 cells (IC50) versus 2008/MRP1 cells (EC50)
# [6] = target: T1, Multidrug resistance-associated protein 1 (Homo sapiens, UniProt P33527); test: Inhibition of MRP1 in human 2008/MRP1 cells assessed as potentiation of doxorubicin-induced cytotoxicity by measuring cell survival at 2 uM after 5 days by MTS assay relative to control; format: cell-based; conditions: 120 h
# T1 sequence (P33527 whole entry): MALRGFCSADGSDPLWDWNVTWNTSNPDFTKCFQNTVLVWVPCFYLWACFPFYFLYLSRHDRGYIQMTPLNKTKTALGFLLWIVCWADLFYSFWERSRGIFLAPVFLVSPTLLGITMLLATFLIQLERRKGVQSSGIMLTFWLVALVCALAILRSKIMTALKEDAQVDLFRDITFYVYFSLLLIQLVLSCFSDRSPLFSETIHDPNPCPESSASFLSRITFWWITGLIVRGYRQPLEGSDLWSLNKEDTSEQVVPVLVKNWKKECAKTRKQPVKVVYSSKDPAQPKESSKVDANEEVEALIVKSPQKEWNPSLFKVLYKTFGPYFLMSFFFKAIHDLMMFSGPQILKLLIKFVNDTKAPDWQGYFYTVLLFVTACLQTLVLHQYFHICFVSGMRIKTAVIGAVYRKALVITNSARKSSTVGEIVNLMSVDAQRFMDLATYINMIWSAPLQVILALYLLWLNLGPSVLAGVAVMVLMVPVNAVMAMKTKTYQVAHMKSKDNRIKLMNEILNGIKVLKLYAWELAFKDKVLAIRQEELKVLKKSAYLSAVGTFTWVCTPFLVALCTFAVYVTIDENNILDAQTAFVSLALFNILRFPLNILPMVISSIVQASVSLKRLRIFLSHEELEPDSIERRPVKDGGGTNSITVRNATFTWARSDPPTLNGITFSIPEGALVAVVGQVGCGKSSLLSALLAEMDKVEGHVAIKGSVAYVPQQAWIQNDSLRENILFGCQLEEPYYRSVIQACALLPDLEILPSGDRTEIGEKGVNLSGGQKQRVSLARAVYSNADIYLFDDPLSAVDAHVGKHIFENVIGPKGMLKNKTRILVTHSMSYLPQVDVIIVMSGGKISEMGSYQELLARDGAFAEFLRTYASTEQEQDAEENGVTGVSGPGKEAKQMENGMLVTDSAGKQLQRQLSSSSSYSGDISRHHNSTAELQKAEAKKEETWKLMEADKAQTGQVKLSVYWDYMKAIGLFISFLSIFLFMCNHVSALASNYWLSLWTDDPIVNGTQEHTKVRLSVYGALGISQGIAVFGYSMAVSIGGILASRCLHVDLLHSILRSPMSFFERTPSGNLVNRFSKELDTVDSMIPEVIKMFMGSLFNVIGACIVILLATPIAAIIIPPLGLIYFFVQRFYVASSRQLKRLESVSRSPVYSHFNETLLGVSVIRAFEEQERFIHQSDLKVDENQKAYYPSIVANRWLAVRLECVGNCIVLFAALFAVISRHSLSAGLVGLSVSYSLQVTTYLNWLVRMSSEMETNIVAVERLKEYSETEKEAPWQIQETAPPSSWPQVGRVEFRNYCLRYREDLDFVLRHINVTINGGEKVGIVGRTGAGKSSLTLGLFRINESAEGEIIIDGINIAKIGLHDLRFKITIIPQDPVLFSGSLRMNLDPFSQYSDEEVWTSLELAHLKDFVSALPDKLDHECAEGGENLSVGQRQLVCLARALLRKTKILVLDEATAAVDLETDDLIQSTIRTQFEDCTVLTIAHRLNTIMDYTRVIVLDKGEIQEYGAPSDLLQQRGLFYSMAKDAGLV
# Summary of the method: (§1)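 2008/MRP1 cells (retroviral human MRP1 transfectant; RPMI 1640, 10% FBS) at 4,000 per well, with 100 nM doxorubicin plus crude, unpurified click products in DMSO: 2 µM in the primary screen, 1 µM in the secondary. Incubated 5 days at 37 °C. MTS/PMS added for 2 h at 37 °C, absorbance read at 490 nm. % survival is relative to wells without DOX or product. Run in triplicate, at least three experiments.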
# [7] = Cytotoxicity against human 2008/MRP1 cells assessed as cell survival at 2 uM after 5 days by MTS assay relative to control; format: cell-based; conditions: read-out: Survival
# [8] = system: L929; test: Cytotoxicity against mouse L929 cells assessed as reduction in cell survival after 5 days by MTS assay; format: cell-based; conditions: L929, 120 h
# [9] = target: T1, Multidrug resistance-associated protein 1; test: Inhibition of MRP1 in human 2008/MRP1 cells assessed as potentiation of doxorubicin-induced cytotoxicity by measuring cell survival at 1 uM after 5 days by MTS assay relative to control; format: cell-based; conditions: 120 h; summary of the method: as §1
# [10] = system: Mus musculus; test: Time duration at which plasma concentration stays above in vitro EC50 for MRP1 in Balb/c mouse at 10 mg/kg, iv measured up to 360 mins by LC-MS/MS analysis; format: ADME, organism-based; conditions: in vivo, 6 h
# Summary of the method: (§2)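 Female Balb/c mice given 10 mg/kg i.v. (25G needle) of the HCl salt, 1.5 mg/mL in NMP:Cremorphol:Tween 80:H₂O (5:5:4.5:85.5). Cardiac-puncture blood under ether at 15–360 min, 3 mice per time point; plasma spun 16,000 g, stored −20°C. Methanol precipitation with [¹³C6]paclitaxel internal standard; LC-MS/MS, BEH C18, water/methanol with 0.1% formic acid gradient. Mean ± SEM.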
# [11] = Plasma concentration in Balb/c mouse at 10 mg/kg, iv measured up to 360 mins by LC-MS/MS analysis; format: ADME, organism-based; conditions: in vivo, 6 h, BLD = below limit of detection; summary of the method: as §2
# [12] = Solubility in NMP/Cremorphol/Tween80/H2O (5:5:4.5:85.5) formulation; format: physicochemical
# [13] = target: T1, Multidrug resistance-associated protein 1; test: Inhibition of MRP1 in human 2008/MRP1 cells assessed as effect on doxorubicin efflux at 2 uM up to 105 mins by flow cytometric analysis; format: cell-based
# Summary of the method: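 Efflux: cells preloaded with 20 µM DOX in supplemented RPMI1640 for 1 h at 37°C, washed, then kept with or without 2 µM modulator. […] Mean ± SEM; paired t test at each time point.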
Cp [11],solubility [12],Compound,Activity [1],Ratio IC50 [2],Activity [3],Activity [4],selectivity ratio [5],Survival [6] [%],"viability at 120 h, 2 µM [7] [%]",IC50 [8] [µM],Survival [9] [%],Time [10] [min],INH [13]
,,O=c1cc(-c2ccc(OCCCc3cn(CCOCCOc4ccc5c(=O)cc(-c6ccccc6)oc5c4)nn3)cc2)oc2cc(F)ccc12 [listing 1 of 2 here],inactive,40.7,inactive,inactive,,,,,,,
,,Cc1ccc2oc(-c3ccc(OCCCCc4cn(CCOCCOc5ccc(-c6cc(=O)c7cc(F)ccc7o6)cc5)nn4)cc3)cc(=O)c2c1,,99.2,,,> 400,30,99,> 100,38,,
,,O=c1cc(-c2ccccc2)oc2cc(OCCCc3cn(CCOCCOCCOc4ccc(-c5cc(=O)c6cc(F)ccc6o5)cc4)nn3)ccc12,,16,,,> 1050,48,88,> 100,49,,
,,O=c1cc(-c2ccc(OCCOCCn3cc(CCCCOc4ccc5c(=O)cc(-c6ccccc6)oc5c4)nn3)cc2)oc2ccccc12,,19.8,,,> 1150,30,95,> 100,42,,
,,Cc1ccc2oc(-c3ccc(OCCCCc4cn(CCOCCOc5ccc(-c6cc(=O)c7ccccc7o6)cc5)nn4)cc3)cc(=O)c2c1,,69,,,> 553,20,85,> 57,25,,
,,Cc1ccc2oc(-c3ccc(OCCCCc4cn(CCOCCOCCOc5ccc(-c6cc(=O)c7cc(F)ccc7o6)cc5)nn4)cc3)cc(=O)c2c1,,99.2,,,> 461,34,100,> 100,41,,
,,O=c1cc(-c2ccc(OCCOCCOCCn3cc(CCCOc4ccc(-c5cc(=O)c6ccc(F)cc6o5)cc4)nn3)cc2)oc2ccccc12,,4,,,> 481,44,93,> 100,51,,
,,O=c1cc(-c2ccc(OCCOCCn3cc(CCCOc4ccc5c(=O)cc(-c6ccccc6)oc5c4)nn3)cc2)oc2ccccc12,,19.1,,,> 662,23,92,> 100,30,,
,,Cl.O=c1cc(-c2ccc(OCCCc3cn(CCOCCOc4ccc5c(=O)cc(-c6ccccc6)oc5c4)nn3)cc2)oc2cc(F)ccc12,,,,,,,,,,90,
,,O=c1cc(-c2ccccc2)oc2cc(OCCCc3cn(CCOCCOc4ccc5c(=O)cc(-c6ccccc6)oc5c4)nn3)ccc12,,4,,,> 336,45,98,> 100,49,,
,,O=c1cc(-c2ccccc2)oc2cc(OCCN(Cc3ccccc3)Cc3cn(CCOCCOCCOc4ccc(-c5cc(=O)c6cc(F)ccc6o5)cc4)nn3)ccc12,,16.9,,,> 641,44,72,> 100,50,,
Bld,Insoluble,Cc1ccc2oc(-c3ccc(OCCOCCOCCOCCOCCOc4ccc(-c5cc(=O)c6cc(C)ccc6o5)cc4)cc3)cc(=O)c2c1,,,,,,,,> 100,,,
,,Cc1ccc2oc(-c3ccc(OCCOCCOCCn4cc(CCCOc5ccc(-c6cc(=O)c7ccc(F)cc7o6)cc5)nn4)cc3)cc(=O)c2c1,,36.9,,,> 826,45,95,> 100,50,,
,,O=c1cc(-c2ccc(OCCCc3cn(CCOCCOc4ccc(-c5cc(=O)c6ccccc6o5)cc4)nn3)cc2)oc2ccccc12,,31.7,,,531,29,81,60,51,,
,,O=c1cc(-c2ccc(OCCCc3cn(CCOCCOc4ccc5c(=O)cc(-c6ccccc6)oc5c4)nn3)cc2)oc2cc(F)ccc12 [listing 2 of 2 here],,,,,> 1890,41,93,> 100,49,,Active
,,Cc1ccc2oc(-c3ccc(OCCCCc4cn(CCOCCOCCOc5ccc(-c6cc(=O)c7cc(C)ccc7o6)cc5)nn4)cc3)cc(=O)c2c1,,58.8,,,> 365,38,100,> 50,50,,
,,O=c1cc(-c2ccc(OCCCc3cn(CCOCCOCCOc4ccc(-c5cc(=O)c6cc(F)ccc6o5)cc4)nn3)cc2)oc2cc(F)ccc12,,22.7,,,> 971,42,95,> 100,48,,
,,O=c1cc(-c2ccccc2)oc2cc(OCCOCc3cn(CCOCCOCCOc4ccc(-c5oc6ccccc6c(=O)c5OCc5ccccc5)cc4)nn3)ccc12,,46.7,,,> 518,45,95,> 100,48,,
,,O=c1cc(-c2ccc(OCCOCCn3cc(CN(CCOc4ccc5c(=O)cc(-c6ccccc6)oc5c4)Cc4ccccc4)nn3)cc2)oc2ccccc12,,38.7,,,,26,97,> 100,29,,
,,O=c1cc(-c2ccccc2)oc2cc(OCCN(Cc3ccccc3)Cc3cn(CCOCCOc4ccc(-c5cc(=O)c6cc(F)ccc6o5)cc4)nn3)ccc12,,26.5,,,> 645,36,87,> 100,46,,
,,O=c1cc(-c2ccc(OCCOCCn3cc(COCCOc4ccc5c(=O)cc(-c6ccccc6)oc5c4)nn3)cc2)oc2ccccc12,,3.3,,,> 190,31,97,> 50,46,,
,,Cc1ccc2oc(-c3ccc(OCCCCc4cn(CCOCCOc5ccc6c(=O)cc(-c7ccccc7)oc6c5)nn4)cc3)cc(=O)c2c1,,54.7,,,,34,93,> 100,46,,
